The values below come from paper PMC11624666 (Drug Design, Development and Therapy, 2024).

The structures appear in SMILES notation. Read-outs that look alike come from different tables or passages of the source. A value given as a limit tells only on which side of the number the result lay.

The conditions of data set [1]: six clinical pharmacology studies; cited from earlier work.
Data set [2] is classed as in vivo, healthy Chinese male subjects. As to conditions: male, human, plasma, po, 150 mg. In outline:
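Two-sequence (TR/RT), two-period randomised crossover in 44 healthy males (18–50 y, BMI 19–26 kg/m2, ≥50 kg) with a 7-day washout. Each period: single oral 150 mg tablet (test or reference) under fasting, with fasting kept ≥4 h post-dose. Plasma spun at 1700 g, 10 min, 2–8°C, stored at −80°C. Assay: protein precipitation, HPLC-MS/MS, positive ion mode, calibration 10.0–5000 ng/mL.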

Data set [3] can be described thus: Effect of food: fed. In kind it is in vivo, healthy Chinese male subjects. As to conditions: 150 mg; P < 0.05.
The nature of data set [4]: Safety monitoring over Part A, Part B and Part C. In kind it is in vivo. The following applies: healthy Chinese male subjects, single dose 100 mg or 150 mg. In outline: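 Single oral dose in a randomized two-sequence (TR/RT) crossover, two periods, 7-day washout. Part A: 100 mg fasting (n = 14). Part B: 150 mg fasting (n = 44). Part C: 150 mg after a high-fat breakfast (n = 44). TEAEs, both subject-reported and investigator-observed including lab values, were collected throughout and graded by CTCAE 5.0. Monitoring covered physical exams, vital signs, laboratory tests, 12-lead ECG and CT scans.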

The conditions of data set [5]: ref summary of product characteristics of olaparib; cited from earlier work.
For data set [6] the following is noted: Chinese patients, cited from earlier work.
For data set [7] the following is noted: Japanese patients, 300 mg single dosing; cited from earlier work.
The conditions of data set [8]: previous studies; cited from earlier work.
For data set [9] the following is noted: patients; cited from earlier work.
For data set [10] the following is noted: FDA Adverse Event Reporting System, cited from earlier work.

`O=C(c1cc(Cc2n[nH]c(=O)c3ccccc23)ccc1F)N1CCn2nc(C(F)(F)F)nc2C1` [fluzoparib]: in [1], the “tolerability in healthy individuals” value is on record as “well tolerated”.

The Tmax is the time at which the peak concentration occurs. One may read the half-life as how long it takes for the measured level to halve. Read a high half-life as slow decline. Consider `O=C(c1cc(Cc2n[nH]c(=O)c3ccccc23)ccc1F)N1CCN(C(=O)C2CC2)CC1` [olaparib], for which, in data set [2], the Tmax is 1.5 h and the half-life is 5.94 h. In data set [3], the “difference in Tmax, fed vs fasting state” value was “significantly prolonged”. Besides, in [4], the tolerability entry is listed as “well tolerated”. In data set [5], the “Tmax delayed by high-fat, high-calorie meal” value is given as 2.5 h and the “mean AUC increased by high-fat, high-calorie meal” value is “approximately 8%”. In [6] (100 mg single dosing), the “arithmetic mean t1/2” value is 7.17 h and the “median Tmax” value was 1.95 h. For the same molecule, in [6] (300 mg single dosing), the “arithmetic mean t1/2” value is given as 6.52 h. Moreover, in [7], the “arithmetic mean t1/2” value is listed as 9.43 h and the “median Tmax” value is 1.98 h. Further, in data set [8], the “inter-individual variation in the AUC” value is on record as 55–57%. In addition, in data set [9], the “first nausea, time after treatment initiation” value was at most 1 month; the “first vomiting, time after treatment initiation” value is on record as at most 2 months; the “median time to first occurrence of anemia” value was “approximately 4 weeks”. For the same molecule, the “adverse events received related to olaparib” value in data set [10] (2008 through first quarter of 2023) is listed as 10,957. Also, the “adverse events connected to genotoxicity” value in data set [10] is “no adverse events”.
